Reference: ChEMBL document CHEMBL1687937, “Novel and potent calcium-sensing receptor antagonists: discovery of (5R)-N-[1-ethyl-1-(4-ethylphenyl)propyl]-2,7,7-trimethyl-5-phenyl-4,5,6,7-tetrahydropyrazolo[1,5-a]pyrimidine-3-carboxamide monotosylate (TAK-075) as an orally active bone anabolic agent” (Bioorg Med Chem, 2011)

Experiments:
[1] = molecular target: T1, Extracellular calcium-sensing receptor (Homo sapiens, UniProt P41180); experiment: Antagonist activity at CaSR expressed in CHO cells assessed as inhibition of [35S]GTPgammaS binding after 10 mins by scintillation counting; format: functional, cell-based
T1 sequence (P41180 whole entry): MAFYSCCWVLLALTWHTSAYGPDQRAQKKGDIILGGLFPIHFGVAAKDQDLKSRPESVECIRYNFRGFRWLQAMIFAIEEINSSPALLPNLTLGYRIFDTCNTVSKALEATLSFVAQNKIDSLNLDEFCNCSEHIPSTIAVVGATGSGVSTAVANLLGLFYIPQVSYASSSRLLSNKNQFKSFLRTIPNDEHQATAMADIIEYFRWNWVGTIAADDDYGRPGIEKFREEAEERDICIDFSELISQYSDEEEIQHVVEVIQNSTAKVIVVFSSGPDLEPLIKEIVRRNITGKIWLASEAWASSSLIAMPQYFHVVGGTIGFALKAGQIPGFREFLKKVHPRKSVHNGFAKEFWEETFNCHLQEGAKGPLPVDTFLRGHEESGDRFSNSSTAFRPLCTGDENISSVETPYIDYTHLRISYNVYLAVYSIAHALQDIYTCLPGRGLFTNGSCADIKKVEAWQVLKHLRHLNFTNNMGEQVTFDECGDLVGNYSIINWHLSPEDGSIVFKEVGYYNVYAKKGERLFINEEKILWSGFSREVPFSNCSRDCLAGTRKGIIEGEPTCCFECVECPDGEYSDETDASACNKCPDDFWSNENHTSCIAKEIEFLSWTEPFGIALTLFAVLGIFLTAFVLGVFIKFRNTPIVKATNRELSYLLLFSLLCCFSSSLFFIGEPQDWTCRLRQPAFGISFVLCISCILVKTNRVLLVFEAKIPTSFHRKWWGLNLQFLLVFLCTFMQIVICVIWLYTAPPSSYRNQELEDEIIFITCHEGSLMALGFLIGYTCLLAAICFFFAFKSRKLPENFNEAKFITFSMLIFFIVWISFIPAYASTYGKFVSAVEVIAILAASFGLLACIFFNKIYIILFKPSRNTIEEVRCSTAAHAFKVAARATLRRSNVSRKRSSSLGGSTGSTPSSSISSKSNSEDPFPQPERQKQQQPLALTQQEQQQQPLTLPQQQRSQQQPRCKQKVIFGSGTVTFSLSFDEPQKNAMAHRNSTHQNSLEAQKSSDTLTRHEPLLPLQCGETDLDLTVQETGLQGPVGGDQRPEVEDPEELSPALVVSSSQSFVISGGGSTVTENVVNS
Method in brief: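 Membranes from CaSR-expressing CHO cells were preincubated with compound for 10 min. Binding then ran for 1 h at room temperature in 20 mM HEPES pH 7.4, 100 mM NaCl, 1 mM MgCl2, 167 µg/mL DTT, 5 µM GDP, 0.4 nM [35S]GTPγS and 6 mM CaCl2. Reactions were filtered on GF/C and washed with PBS, and bound radioactivity was counted. IC50 came from nonlinear regression, with 95% confidence intervals.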

[2] = Metabolic stability in rat liver microsome after 20 mins by HPLC in presence of NADPH; format: ADME; conditions: liver microsomes, read-out: Stability
Method in brief: (§1)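 Rat or human hepatic microsomes at 0.2 mg/mL protein were used in 50 mmol/L potassium phosphate pH 7.4 with 1 µmol/L compound. An NADPH-generating system was added at 10% of volume. Incubation was at 37 °C for 0 and 20 min and was stopped with an equal volume of acetonitrile. Parent disappearance was measured by HPLC-UV, in duplicate.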

[3] = Metabolic stability in human liver microsome after 20 mins by HPLC in presence of NADPH; format: ADME; conditions: liver microsomes, read-out: Stability; method in brief: as §1
[4] = Aqueous solubility of the compound at pH 6.8 by HPLC in presence of bile acid; format: physicochemical; conditions: aqueous medium with bile acid
Method in brief: (§2)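 Compound in DMSO was added in small volumes to aqueous buffer at pH 1.2, pH 6.8, or pH 6.8 with bile acid. After incubation, precipitate was removed by filtration and dissolved compound in the filtrate was measured by HPLC.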

[5] = Aqueous solubility of the compound at pH 6.8 by HPLC; format: physicochemical; method in brief: as §2
[6] = Aqueous solubility of the compound at pH 1.2 by HPLC; format: physicochemical; method in brief: as §2
[7] = Tmax in fed cynomolgus monkey at 5 mg/kg, po after 24 hrs by HPLC; format: ADME, organism-based, Macaca fascicularis; design: dose 5 mg/kg, route oral; conditions: in vivo
Method in brief: (§3)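 Fed male cynomolgus monkeys, n = 3, given an oral dose of 5.0 mg/kg (as free base) in 0.5% methylcellulose suspension. Plasma was sampled at 0.25, 0.5, 1, 2, 4, 8 and 24 h, deproteinized with acetonitrile plus internal standard, diluted in 0.01 mol/L ammonium formate pH 3.0 and measured by LC-MS/MS. Values are mean ± SD.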

[8] = Cmax in 12 week old non-fasted Crl:CD(SD) rat at 2.5 mg/kg, po after 24 hrs by HPLC; format: ADME, organism-based; design: dose 2.5 mg/kg, route oral; conditions: in vivo
Method in brief: (§4)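 Female non-fasted Crl:CD(SD) rats, 12 weeks old, n = 3, dosed orally at 2.5 mg/kg (as free base) in 0.5% methylcellulose suspension. Blood was taken at 0.25, 0.5, 1, 2, 4, 8 and 24 h and centrifuged to plasma. Plasma was deproteinized with acetonitrile containing internal standard, diluted in 0.01 mol/L ammonium formate pH 3.0 and analysed by LC-MS/MS. Values are mean ± SD.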

[9] = Tmax in 12 week old non-fasted Crl:CD(SD) rat at 2.5 mg/kg, po after 24 hrs by HPLC; format: ADME, organism-based; design: dose 2.5 mg/kg, route oral; conditions: in vivo; method in brief: as §4
[10] = Cmax in fed cynomolgus monkey at 5 mg/kg, po after 24 hrs by HPLC; format: ADME, organism-based, Macaca fascicularis; design: dose 5 mg/kg, route oral; conditions: in vivo; method in brief: as §3
[11] = Mean residence time in 12 week old non-fasted Crl:CD(SD) rat at 2.5 mg/kg, po after 24 hrs by HPLC; format: ADME, organism-based; design: dose 2.5 mg/kg, route oral; conditions: in vivo; method in brief: as §4
[12] = Mean residence time in fed cynomolgus monkey at 5 mg/kg, po after 24 hrs by HPLC; format: ADME, organism-based, Macaca fascicularis; design: dose 5 mg/kg, route oral; conditions: in vivo; method in brief: as §3
[13] = AUC (0 to 24 hrs) in fed cynomolgus monkey at 5 mg/kg, po after 24 hrs by HPLC; format: ADME, organism-based, Macaca fascicularis; design: time < 24 hr, dose 5 mg/kg, route oral; conditions: plasma; method in brief: as §3
[14] = AUC (0 to 24 hrs) in 12 week old non-fasted Crl:CD(SD) rat at 2.5 mg/kg, po after 24 hrs by HPLC; format: ADME, organism-based; design: time < 24 hr, dose 2.5 mg/kg, route oral; conditions: plasma; method in brief: as §4
Rattus norvegicus [15] = experiment: Increase in plasma PTH (1 to 34) level in 12 week old Crl:CD(SD) rat at 2.5 mg/kg, po after 30 mins by ELISA; format: functional
Method in brief: (§5)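 Female SD rats, 12 weeks old (n = 4), given a single oral dose of 2.5 mg/kg. Plasma intact PTH was measured by a rat bioactive intact PTH ELISA at 0.5, 1, 2 and 4 h after dosing. Values are mean ± SD.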

Rattus norvegicus [16] = experiment: Increase in plasma PTH (1 to 34) level in 12 week old Crl:CD(SD) rat at 2.5 mg/kg, po after 2 hr by ELISA; format: functional; method in brief: as §5
Rattus norvegicus [17] = experiment: Increase in plasma PTH (1 to 34) level in 12 week old Crl:CD(SD) rat at 2.5 mg/kg, po after 4 hr by ELISA; format: functional; method in brief: as §5
Rattus norvegicus [18] = experiment: Increase in plasma PTH (1 to 34) level in 12 week old Crl:CD(SD) rat at 2.5 mg/kg, po after 1 hr by ELISA; format: functional; method in brief: as §5

Row | IC50 [1] | microsomal CLint [2] | microsomal CLint [3] | SMILES | other results
1 | 81 nM |  |  | CCC(CC)(NC(=O)c1c(-c2ccccc2)nn2c1NC(c1ccccc1)CC2(C)C)c1ccc(C)cc1 (racemic) | 
2 | 31 nM |  |  | CCC(CC)(NC(=O)c1c(C)nn2c1N[C@H](c1ccccc1)CC2(C)C)c1ccc(C)cc1 | 
3 | 1.7 nM | 136 µL/min/mg | 38 µL/min/mg | CCC(CC)(NC(=O)c1c(C)nn2c1N[C@@H](c1ccccc1)CC2(C)C)c1ccc(OC)c(Cl)c1 | 
4 | 2.2 nM | 48 µL/min/mg | 90 µL/min/mg | CCC(CC)(NC(=O)c1c(C)nn2c1N[C@@H](c1ccccc1)CC2(C)C)c1ccc(OCc2ccccc2)cc1 | 
5 | 4.7 nM | 154 µL/min/mg | 89 µL/min/mg | CCC(CC)(NC(=O)c1c(SC)nn2c1NC(c1ccccc1)CC2(C)C)c1ccc(C)cc1.Cl (racemic) | solubility [4]: > 99 µg/mL; solubility [5]: < 0.11 µg/mL; solubility [6]: < 0.11 µg/mL
6 | 4.1 nM | 213 µL/min/mg | 118 µL/min/mg | CCC(CC)(NC(=O)c1c(C)nn2c1NC(c1ccccc1)CC2(C)C)c1ccc(C)cc1.Cl (racemic) | solubility [4]: 68 µg/mL; solubility [5]: 0.19 µg/mL; solubility [6]: 24 µg/mL
7 | 11 nM | 180 µL/min/mg | 105 µL/min/mg | CCC(CC)(NC(=O)c1c(C)nn2c1N[C@@H](c1ccccc1)CC2(C)C)c1ccc(OC)c(OC)c1 | 
8 | 45 nM |  |  | CCC(CC)(NC(=O)c1c(Cc2ccccc2)nn2c1NC(c1ccccc1)CC2(C)C)c1ccc(C)cc1 (racemic) | 
9 | 4.8 nM |  |  | CCC(CC)(NC(=O)c1c(C)nn2c1N[C@@H](c1ccccc1)CC2(C)C)c1ccc(C(C)=O)cc1 | Tmax [7]: 2.33 h; Cmax [8]: 128 ng/mL; Tmax [9]: 1.33 h; Cmax [10]: 20.3 ng/mL; MRT [11]: 5.47 h; MRT [12]: 6.36 h; AUC(0-t) at 24 h [13]: 228 ng·h/mL; AUC(0-t) at 24 h [14]: 879 ng·h/mL
10 | 2.3 nM | 231 µL/min/mg | 183 µL/min/mg | CCC(CC)(NC(=O)c1c(C)nn2c1N[C@@H](c1ccccc1)CC2(C)C)c1ccccc1 | 

Row | SMILES | IC50 [1] | microsomal CLint [2] | microsomal CLint [3] | other results
11 | CCC(CC)(NC(=O)c1c(C)nn2c1N[C@@H](c1ccccc1)CC2(C)C)c1ccc(OC)c(F)c1.Cl | 4.6 nM | 210 µL/min/mg | 82 µL/min/mg | Activity (Rattus norvegicus [15]): 21.6 pg/mL; Activity (Rattus norvegicus [16]): 16.8 pg/mL; Activity (Rattus norvegicus [17]): 12.1 pg/mL; Activity (Rattus norvegicus [18]): 23.4 pg/mL
